According to ChEMBL document CHEMBL4602731, “A γ-Lactam Siderophore Antibiotic Effective against Multidrug-Resistant Gram-Negative Bacilli” (J Med Chem, 2020):
In brackets after ≈: the same amount, converted by molar mass.

Experiments:
Pseudomonas aeruginosa [1] = assay: Antimicrobial activity against Pseudomonas aeruginosa PAO1 in presence of 10 ug/ml iron by standard broth microdilution method; assay type: functional
Summary of the method: (§1)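 MICs by CLSI broth microdilution, inoculum 6 × 10^4 CFU/mL, in cation-adjusted Mueller–Hinton broth iron-depleted with cation-exchange resin (reported to leave 0.02 μg/mL iron). Soluble iron added back; total media iron expected 0.02, 0.12, 1.02 and 10.02 μg/mL.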

Pseudomonas aeruginosa [2] = assay: Antimicrobial activity against Pseudomonas aeruginosa clinical isolate in absence of iron by standard broth microdilution method
Pseudomonas aeruginosa [3] = assay: Antimicrobial activity against Pseudomonas aeruginosa clinical isolate in presence of 10 ug/ml iron by standard broth microdilution method
Pseudomonas aeruginosa [4] = assay: Antimicrobial activity against Pseudomonas aeruginosa PAO1 in presence of 1 ug/ml iron by standard broth microdilution method; assay type: functional; summary of the method: as §1
Pseudomonas aeruginosa [5] = assay: Antimicrobial activity against Pseudomonas aeruginosa clinical isolate in presence of 1 ug/ml iron by standard broth microdilution method
Pseudomonas aeruginosa [6] = assay: Antimicrobial activity against Pseudomonas aeruginosa PAO1 in absence of iron by standard broth microdilution method; assay type: functional
Summary of the method: (§2)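 CLSI broth microdilution in iron-depleted cation-adjusted Mueller–Hinton broth, made by cation-exchange resin treatment, with an inoculum of 6 × 10^4 CFU/mL. For the iron series, soluble iron is added to the depleted medium. Total iron in the tested media is expected to be 0.02, 0.12, 1.02 and 10.02 μg/mL.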

Pseudomonas aeruginosa [7] = assay: Antimicrobial activity against Pseudomonas aeruginosa clinical isolate in presence of 0.1 ug/ml iron by standard broth microdilution method
[8] = molecular target: Voltage-gated inwardly rectifying potassium channel KCNH2 (Homo sapiens, UniProt Q12809); assay: Binding affinity to human ERG at 30 uM
[9] = molecular target: Penicillin-binding protein 3 (Pseudomonas aeruginosa, UniProt Q51504); assay: Inhibition of Pseudomonas aeruginosa PBP3 assessed as reduction in fluorescence intensity of bocillin labeled protein pre-incubated for 20 mins before bocillin addition by SDS-PAGE analysis
[10] = Plasma concentration CD1 mouse at 50 mg/kg, iv after 2 hrs by HPLC-MS/MS analysis; assay type: ADME, organism-based
Summary of the method: (§3)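 CD-1 mice, single IV dose of 50 mg/kg, parallel sampling in groups of 24 animals. Blood is taken by cardiac puncture under isoflurane into lithium heparin or K2EDTA tubes and spun at 2500 × g for 15 min at 4 °C. Plasma is precipitated with acetonitrile and run on HPLC-MS/MS against a spiked-plasma calibration curve with internal standard. Parameters come from noncompartmental analysis.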

[11] = Solubility in pH 7.5 phosphate buffer by nephelometry; assay type: physicochemical
Summary of the method: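 Solubility in pH 7.5 phosphate buffer, measured by nephelometry.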

[12] = molecular target: cGMP-inhibited 3',5'-cyclic phosphodiesterase 3A (Homo sapiens) (UniProt Q14432); assay: Inhibition of PDE3A (unknown origin) at 30 uM relative to control
Summary of the method: (§4)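 Safety panel of 44 enzymes, receptors and channels, with compound tested at 30 μM. Percent inhibition is measured.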

[13] = Stability in pH 7.5 phosphate buffer assessed as compound hydrolysis after 2 weeks at room temperature; assay type: physicochemical; details: read-out: Drug degradation
[14] = AUC (extrapolated) in CD1 mouse at 50 mg/kg, iv after 2 hrs by HPLC-MS/MS analysis; assay type: ADME, organism-based; details: in vivo; summary of the method: as §3
[15] = Substrate activity at VIM-2 (unknown origin) assessed as Kcat/Km ratio for compound hydrolysis by diode array spectrophotometry; assay type: ADME; details: bacteria
[16] = AUClast in CD1 mouse at 50 mg/kg, iv after 2 hrs by HPLC-MS/MS analysis; assay type: ADME, organism-based; set-up: time < 2 hr, dose 50 mg/kg, route intravenous; details: in vivo; summary of the method: as §3
Pseudomonas aeruginosa [17] = assay: Antimicrobial activity against Pseudomonas aeruginosa PAO1 in presence of 0.1 ug/ml iron by standard broth microdilution method; assay type: functional; summary of the method: as §2
[18] = Half life human liver microsomes; assay type: ADME, Microsome
[19] = Half life CD1 mouse liver microsomes; assay type: ADME, Microsome
Escherichia coli = assay: Antimicrobial activity against Escherichia coli clinical isolates by standard broth microdilution method; assay type: functional
[20] = Half life in CD1 mouse at 50 mg/kg, iv after 2 hrs by HPLC-MS/MS analysis; assay type: ADME, organism-based; details: in vivo; summary of the method: as §3
Pseudomonas aeruginosa [21] = assay: Antimicrobial activity against Pseudomonas aeruginosa clinical isolates by standard broth microdilution method; assay type: functional
[22] = molecular target: Prostaglandin G/H synthase 1 (Homo sapiens) (UniProt P23219); assay: Inhibition of COX1 (unknown origin) at 30 uM relative to control; summary of the method: as §4
Cytochrome P450 = assay: Inhibition of CYP450 (unknown origin) at 30 uM; assay type: ADME, protein assay; details: human
[23] = Substrate activity at IMP-1 (unknown origin) assessed as Kcat/Km ratio for compound hydrolysis by diode array spectrophotometry; assay type: ADME; details: bacteria
[24] = Substrate activity at KPC-2 (unknown origin) assessed as compound hydrolysis at 100 uM by diode array spectrophotometry; assay type: ADME; details: bacteria
[25] = Substrate activity at PER-2 (unknown origin) assessed as compound hydrolysis at 100 uM by diode array spectrophotometry; assay type: ADME; details: bacteria
[26] = molecular target: Penicillin-binding protein 3 (Pseudomonas aeruginosa) (UniProt Q51504); assay: Stabilization of Pseudomonas aeruginosa PBP3 assessed as melting temperature at 1 mM by DSF thermal shift assay (reference value: 44.1 +/- 0.14 degC)
Summary of the method: (§5)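 Ligand at […], ceftazidime at 0.2 mM as positive control; no-ligand control with 1% DMSO. Derivative of fluorescence change plotted against temperature.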

[27] = Substrate activity at OXA-24 (unknown origin) assessed as compound hydrolysis at 100 uM by diode array spectrophotometry; assay type: ADME; details: bacteria
[28] = molecular target: Penicillin-binding protein 3 (Pseudomonas aeruginosa) (UniProt Q51504); assay: Stabilization of Pseudomonas aeruginosa PBP3 assessed as increase in melting temperature at 1 mM by DSF thermal shift assay
[29] = Volume of distribution at steady state in CD1 mouse at 50 mg/kg, iv after 2 hrs by HPLC-MS/MS analysis; assay type: ADME, organism-based; details: in vivo; summary of the method: as §3
Klebsiella pneumoniae = assay: Antimicrobial activity against Klebsiella pneumoniae clinical isolates by standard broth microdilution method; assay type: functional
[30] = Substrate activity at IMP-1 (unknown origin) assessed as Kcat for compound hydrolysis by diode array spectrophotometry; assay type: ADME; details: bacteria
Hepatocyte = assay: Toxicity in human primary hepatocytes at 100 uM incubated for 72 hrs; assay type: cell-based
Summary of the method: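 Primary human hepatocytes exposed to compound at a maximum of 100 μM for 72 h.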

[31] = AUC (infinity) in CD1 mouse at 50 mg/kg, iv after 2 hrs by HPLC-MS/MS analysis; assay type: ADME, organism-based; set-up: dose 50 mg/kg, route intravenous, time infinity; details: in vivo; summary of the method: as §3
[32] = Substrate activity at NDM-1 (unknown origin) assessed as Kcat/Km ratio for compound hydrolysis by diode array spectrophotometry; assay type: ADME; details: bacteria
Summary of the method: (§6)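 The compound is the substrate, in molar excess for pseudo-first-order conditions. Hydrolysis is followed spectrophotometrically at Δε336 = −5500 M−1 cm−1 in a 1 cm quartz cuvette.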

[33] = Initial drug concentration in CD1 mouse at 50 mg/kg, iv after 2 hrs by HPLC-MS/MS analysis; assay type: ADME, organism-based; details: in vivo; summary of the method: as §3
[34] = Substrate activity at NDM-1 (unknown origin) assessed as Kcat for compound hydrolysis by diode array spectrophotometry; assay type: ADME; details: bacteria; summary of the method: as §6
[35] = Substrate activity at VIM-2 (unknown origin) assessed as Kcat for compound hydrolysis by diode array spectrophotometry; assay type: ADME; details: bacteria
[36] = Substrate activity at OXA-23 (unknown origin) assessed as compound hydrolysis at 100 uM by diode array spectrophotometry; assay type: ADME; details: bacteria
[37] = Inhibition of Acinetobacter baumanni PBP3 assessed as reduction in fluorescence intensity of bocillin labeled protein by SDS-PAGE analysis; set-up: species or system Acinetobacter baumannii
[38] = Stability in pH 7.5 phosphate buffer assessed as compound hydrolysis measured 24 hrs after reconstitution; assay type: physicochemical; details: read-out: Drug degradation
[39] = molecular target: Penicillin-binding protein 3 (Pseudomonas aeruginosa) (UniProt Q51504); assay: Stabilization of Pseudomonas aeruginosa PBP3 assessed as melting temperature at 0.2 mM by DSF thermal shift assay (reference value: 44.1 +/- 0.14 degC); summary of the method: as §5

Sequence of Penicillin-binding protein 3 (Pseudomonas aeruginosa) (Q51504 as listed by the source): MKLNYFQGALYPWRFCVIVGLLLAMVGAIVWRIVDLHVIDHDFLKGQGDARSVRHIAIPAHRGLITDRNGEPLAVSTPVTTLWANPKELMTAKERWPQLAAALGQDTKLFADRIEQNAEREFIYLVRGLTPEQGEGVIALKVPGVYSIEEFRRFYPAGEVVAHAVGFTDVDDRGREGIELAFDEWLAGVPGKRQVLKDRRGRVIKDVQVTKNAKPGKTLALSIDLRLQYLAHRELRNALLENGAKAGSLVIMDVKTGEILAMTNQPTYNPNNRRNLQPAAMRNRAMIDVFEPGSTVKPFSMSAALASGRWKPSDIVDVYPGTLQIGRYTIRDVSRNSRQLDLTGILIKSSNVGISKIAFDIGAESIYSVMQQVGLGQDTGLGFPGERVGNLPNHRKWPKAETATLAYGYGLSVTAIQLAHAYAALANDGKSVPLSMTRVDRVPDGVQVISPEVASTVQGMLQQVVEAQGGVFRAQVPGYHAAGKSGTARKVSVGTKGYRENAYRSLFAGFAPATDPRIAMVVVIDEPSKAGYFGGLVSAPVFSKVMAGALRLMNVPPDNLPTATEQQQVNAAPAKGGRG
Sequence of Prostaglandin G/H synthase 1 (Homo sapiens) (P23219 whole entry): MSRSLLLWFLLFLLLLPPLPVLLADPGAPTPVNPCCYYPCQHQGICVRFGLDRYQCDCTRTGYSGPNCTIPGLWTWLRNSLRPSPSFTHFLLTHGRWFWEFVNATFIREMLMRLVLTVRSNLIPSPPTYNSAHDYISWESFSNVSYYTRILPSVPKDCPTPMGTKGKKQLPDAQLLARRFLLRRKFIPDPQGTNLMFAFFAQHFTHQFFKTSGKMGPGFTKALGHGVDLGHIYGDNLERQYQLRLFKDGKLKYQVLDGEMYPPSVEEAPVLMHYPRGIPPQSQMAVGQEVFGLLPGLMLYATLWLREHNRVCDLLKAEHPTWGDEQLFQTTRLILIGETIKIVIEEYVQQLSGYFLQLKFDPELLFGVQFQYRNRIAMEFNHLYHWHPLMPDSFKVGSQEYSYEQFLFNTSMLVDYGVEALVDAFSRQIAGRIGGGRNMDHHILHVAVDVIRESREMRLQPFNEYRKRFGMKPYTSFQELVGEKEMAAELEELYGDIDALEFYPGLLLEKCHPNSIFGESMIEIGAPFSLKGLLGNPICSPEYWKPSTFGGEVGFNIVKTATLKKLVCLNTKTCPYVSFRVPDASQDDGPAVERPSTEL
Sequence of Penicillin-binding protein 3 (Q51504 whole entry): as the sequence (Q51504 as listed by the source) above
Sequence of Voltage-gated inwardly rectifying potassium channel KCNH2 (Q12809 whole entry): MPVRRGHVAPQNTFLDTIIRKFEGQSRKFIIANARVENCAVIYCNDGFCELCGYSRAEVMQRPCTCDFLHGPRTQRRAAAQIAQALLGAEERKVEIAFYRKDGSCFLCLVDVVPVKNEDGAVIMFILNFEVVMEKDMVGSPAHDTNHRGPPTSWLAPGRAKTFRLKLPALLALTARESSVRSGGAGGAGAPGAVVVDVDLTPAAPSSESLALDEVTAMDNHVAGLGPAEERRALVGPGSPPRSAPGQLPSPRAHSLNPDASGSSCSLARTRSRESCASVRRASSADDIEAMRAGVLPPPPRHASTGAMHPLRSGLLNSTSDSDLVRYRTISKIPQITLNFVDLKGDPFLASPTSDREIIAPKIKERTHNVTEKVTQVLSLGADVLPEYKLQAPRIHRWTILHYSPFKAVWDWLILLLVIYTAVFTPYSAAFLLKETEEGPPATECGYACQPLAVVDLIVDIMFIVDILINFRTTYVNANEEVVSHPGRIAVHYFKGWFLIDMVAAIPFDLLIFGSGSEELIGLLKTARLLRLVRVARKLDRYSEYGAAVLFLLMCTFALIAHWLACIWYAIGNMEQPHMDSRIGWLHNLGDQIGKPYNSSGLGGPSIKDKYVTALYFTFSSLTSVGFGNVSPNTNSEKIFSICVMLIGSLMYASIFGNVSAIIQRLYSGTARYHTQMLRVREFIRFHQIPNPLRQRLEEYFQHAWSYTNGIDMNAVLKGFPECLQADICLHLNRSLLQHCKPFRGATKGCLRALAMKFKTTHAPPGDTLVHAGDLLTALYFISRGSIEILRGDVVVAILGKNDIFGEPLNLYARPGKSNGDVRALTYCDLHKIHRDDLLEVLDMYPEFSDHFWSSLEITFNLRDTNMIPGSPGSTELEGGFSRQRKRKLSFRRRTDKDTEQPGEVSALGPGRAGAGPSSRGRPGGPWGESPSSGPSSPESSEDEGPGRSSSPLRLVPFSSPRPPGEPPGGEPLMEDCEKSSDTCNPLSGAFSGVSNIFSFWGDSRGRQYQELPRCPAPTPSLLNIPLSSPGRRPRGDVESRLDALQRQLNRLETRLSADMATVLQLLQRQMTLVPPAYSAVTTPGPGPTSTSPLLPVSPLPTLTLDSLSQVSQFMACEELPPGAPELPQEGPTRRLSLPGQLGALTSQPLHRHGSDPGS
Sequence of cGMP-inhibited 3',5'-cyclic phosphodiesterase 3A (Homo sapiens) (Q14432 whole entry): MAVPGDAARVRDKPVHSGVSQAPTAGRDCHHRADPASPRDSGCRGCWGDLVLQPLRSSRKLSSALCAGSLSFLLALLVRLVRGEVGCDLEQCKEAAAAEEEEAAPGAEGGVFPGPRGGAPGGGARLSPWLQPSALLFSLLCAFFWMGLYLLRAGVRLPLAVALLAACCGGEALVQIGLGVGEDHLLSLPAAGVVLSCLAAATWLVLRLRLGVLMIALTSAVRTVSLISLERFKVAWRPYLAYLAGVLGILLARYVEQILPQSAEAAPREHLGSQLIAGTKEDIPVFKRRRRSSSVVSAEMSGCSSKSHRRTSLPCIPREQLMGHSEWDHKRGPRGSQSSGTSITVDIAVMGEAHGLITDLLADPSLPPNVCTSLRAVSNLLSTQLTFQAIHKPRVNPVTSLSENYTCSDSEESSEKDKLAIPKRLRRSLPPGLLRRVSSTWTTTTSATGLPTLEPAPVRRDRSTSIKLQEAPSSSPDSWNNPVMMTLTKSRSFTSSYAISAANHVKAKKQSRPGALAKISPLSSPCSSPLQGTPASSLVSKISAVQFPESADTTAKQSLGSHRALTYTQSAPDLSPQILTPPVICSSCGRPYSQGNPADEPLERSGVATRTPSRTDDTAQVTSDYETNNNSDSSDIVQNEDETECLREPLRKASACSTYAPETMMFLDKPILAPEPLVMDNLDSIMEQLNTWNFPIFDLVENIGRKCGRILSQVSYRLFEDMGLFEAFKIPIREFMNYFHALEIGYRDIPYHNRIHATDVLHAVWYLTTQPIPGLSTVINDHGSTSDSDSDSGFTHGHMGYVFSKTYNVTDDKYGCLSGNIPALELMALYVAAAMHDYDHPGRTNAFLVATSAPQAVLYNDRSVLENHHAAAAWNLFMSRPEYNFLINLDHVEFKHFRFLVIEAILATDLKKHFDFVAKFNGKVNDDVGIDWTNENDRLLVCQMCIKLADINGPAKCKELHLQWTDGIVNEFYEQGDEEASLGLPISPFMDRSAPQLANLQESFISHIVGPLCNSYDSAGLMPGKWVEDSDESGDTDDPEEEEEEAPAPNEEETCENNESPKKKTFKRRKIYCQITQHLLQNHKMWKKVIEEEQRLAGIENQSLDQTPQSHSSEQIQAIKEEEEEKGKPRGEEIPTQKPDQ

CC(C)(O/N=C(\C(=O)N[C@@H]1C(=O)N2C(C(=O)[O-])=C(C[N+]3(CCNC(=O)c4ccc(O)c(O)c4Cl)CCCC3)CS[C@H]12)c1csc(N)n1)C(=O)O [CEFIDEROCOL]
MIC (Pseudomonas aeruginosa [1]): 2 µg/mL
MIC (Pseudomonas aeruginosa [2]): 0.13 µg/mL (≈ 0.173 µM)
MIC (Pseudomonas aeruginosa [3]): 1 µg/mL
MIC (Pseudomonas aeruginosa [4]): 0.5 µg/mL
MIC (Pseudomonas aeruginosa [5]): 0.25 µg/mL
MIC (Pseudomonas aeruginosa [6]): 0.06 µg/mL (≈ 0.0798 µM)
MIC (Pseudomonas aeruginosa [7]): 0.13 µg/mL

CC(C)(O/N=C(\C(=O)N[C@H]1CN2CC(C(=O)NCCN3C(=O)c4cc(O)c(O)cc4C3=O)=C(C(=O)O)N2C1=O)c1csc(N)n1)C(=O)O
Activity [8]: Not Active
IC50 [9]: 2.5 µM
concentration at 2 h [10]: 1400 ng/mL
solubility kinetic [11]: > 100 µM
inhibition [12]: 66%
degraded at 336 h [13]: 4%
%AUCextra [14]: 3%
MIC (Pseudomonas aeruginosa [1]): > 16 µg/mL
Kcat/Km [15]: 20000 M⁻¹ s⁻¹
AUClast [16]: 55866 ng·h/mL
MIC (Pseudomonas aeruginosa [17]): 2 µg/mL
MIC (Pseudomonas aeruginosa [2]): 0.5 µg/mL (≈ 0.728 µM)
t1/2 [18]: > 1 h
t1/2 [19]: > 1 h
MIC50 (Escherichia coli): 1 µg/mL (≈ 1.46 µM)
t1/2 [20]: 11 h
MIC50 (Pseudomonas aeruginosa [21]): 1 µg/mL (≈ 1.46 µM)
MIC90 (Pseudomonas aeruginosa [21]): 8 µg/mL (≈ 11.7 µM)
inhibition [22]: 63%
inhibition (INH) (Cytochrome P450): Not Active
Kcat/Km [23]: 70000 M⁻¹ s⁻¹
Activity [24]: Not Active
MIC (Pseudomonas aeruginosa [3]): > 16 µg/mL
Activity [25]: Not Active
MIC (Pseudomonas aeruginosa [4]): 16 µg/mL
Tm [26]: 51 °C
Activity [27]: Not Active
ΔTm [28]: 7 °C
Vdss [29]: 2 L/kg
MIC50 (Klebsiella pneumoniae): 1 µg/mL (≈ 1.46 µM)
Kcat [30]: 5 s⁻¹
MIC (Pseudomonas aeruginosa [5]): > 16 µg/mL
Activity (Hepatocyte): Non-Toxic
AUC [31]: 57791 ng·h/mL
Kcat/Km [32]: 20000 M⁻¹ s⁻¹
C0 [33]: 200844 ng/mL
Kcat [34]: 7 s⁻¹
Kcat [35]: 20 s⁻¹
Activity [36]: Not Active

C[C@@H](O)[C@H]1C(=O)N2C(C(=O)O)=C(S[C@@H]3CN[C@H](CNS(N)(=O)=O)C3)[C@H](C)[C@H]12 [DORIPENEM]
IC50 [37]: 2.3 µM

NC(=O)[C@@H]1CC[C@@H]2CN1C(=O)N2OS(=O)(=O)O [AVIBACTAM]
MIC50 (Pseudomonas aeruginosa [21]): 4 µg/mL (≈ 15.1 µM)
MIC90 (Pseudomonas aeruginosa [21]): > 32 µg/mL
MIC50 (Klebsiella pneumoniae): 0.5 µg/mL (≈ 1.89 µM)
MIC90 (Klebsiella pneumoniae): 2 µg/mL (≈ 7.54 µM)

C[C@@H](O)[C@H]1C(=O)N2C(C(=O)O)=C(SCCN=CN)C[C@H]12 [IMIPENEM ANHYDROUS]
Kcat/Km [15]: 6.7e+06 M⁻¹ s⁻¹
Kcat/Km [23]: 3.2e+06 M⁻¹ s⁻¹
Kcat [30]: 36 s⁻¹
Kcat [35]: 57 s⁻¹

C[C@@H](O)[C@H]1C(=O)N2C(C(=O)O)=C(S[C@@H]3CN[C@H](C(=O)N(C)C)C3)[C@H](C)[C@H]12 [MEROPENEM]
degraded at 24 h [38]: > 30%
MIC50 (Escherichia coli): ≤ 1 µg/mL
MIC90 (Escherichia coli): 8 µg/mL (≈ 20.9 µM)
MIC50 (Pseudomonas aeruginosa [21]): 2 µg/mL (≈ 5.22 µM)
MIC90 (Pseudomonas aeruginosa [21]): > 8 µg/mL
MIC50 (Klebsiella pneumoniae): 16 µg/mL (≈ 41.7 µM)
MIC90 (Klebsiella pneumoniae): > 64 µg/mL

CC(C)(O/N=C(\C(=O)N[C@@H]1C(=O)N2C(C(=O)[O-])=C(C[n+]3ccccc3)CS[C@H]12)c1csc(N)n1)C(=O)O [CEFTAZIDIME]
Tm [39]: 56.5 °C
MIC (Pseudomonas aeruginosa [2]): 1 µg/mL (≈ 1.83 µM)
MIC50 (Escherichia coli): 2 µg/mL (≈ 3.66 µM)
MIC90 (Escherichia coli): > 16 µg/mL
MIC50 (Pseudomonas aeruginosa [21]): 4 µg/mL (≈ 7.32 µM)
MIC90 (Pseudomonas aeruginosa [21]): > 16 µg/mL
MIC (Pseudomonas aeruginosa [3]): 1 µg/mL
MIC50 (Klebsiella pneumoniae): > 64 µg/mL
MIC90 (Klebsiella pneumoniae): > 64 µg/mL
MIC (Pseudomonas aeruginosa [5]): 1 µg/mL
MIC (Pseudomonas aeruginosa [7]): 1 µg/mL
